Compound activity as filed in PubChem.
Only some compounds are listed: those with a hit (about 3.8% of all), similar ones and a draw of the others.
TMEM16A act: mouse TMEM16A channel activation, primary screen | HEK293 TMEM16A/YFP-H148Q/I152L, iodide quench fluorescence; stronger effect = lower value | B-score at 10 µM | 340,000 tested, 0.3% active | AID 623877;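 active = fluorescence-ratio B-score plate-corrected deviation score at least 3 library SD below zero, with starting fluorescence score within 5 deviations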;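 also: channel opened by trigger with iodide after compound preincubation; score built on the fluorescence ratio of max minus min over baseline; more negative score means more quench and so TMEM16A activation or potentiation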
MC4R ag barr: agonists of human melanocortin 4 receptor (MC4R) beta-arrestin. P32245. U2OS MC4R beta-arrestin complementation, luminescence; percent of melanotan II response, DMSO zero. activation, % at 8.9 µM. 360,000 tested, 0.98% active;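 active = activation above a per-plate cutoff, the mean activation of sample wells on that plate plus 3 SD, cut at about 8% in these data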
Target sequence (P32245 whole entry, looked up): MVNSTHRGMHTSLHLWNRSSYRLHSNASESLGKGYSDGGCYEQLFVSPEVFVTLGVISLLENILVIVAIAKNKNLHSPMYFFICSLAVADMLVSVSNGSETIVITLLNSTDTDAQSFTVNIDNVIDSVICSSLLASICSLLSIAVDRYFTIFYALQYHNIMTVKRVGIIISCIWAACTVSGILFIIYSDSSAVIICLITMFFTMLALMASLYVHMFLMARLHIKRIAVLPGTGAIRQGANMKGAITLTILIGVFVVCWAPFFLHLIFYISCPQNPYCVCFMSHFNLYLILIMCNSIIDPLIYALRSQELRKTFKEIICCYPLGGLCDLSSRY
MC4R antagonist: blocks human MC4R cAMP signaling. AID 540295. MC4R-expressing cells, MTII-stimulated cAMP, LANCE TR-FRET. inhibition, % at 6.5 µM. 360,000 tested, 0.48% active;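 active = inhibition above its plate's cutoff, the mean of tested wells on that plate plus 3 SD, cut at about 29% in these data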;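 also: 0% = Melanotan II alone and 100% = Melanotan II plus saturating MCL0020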
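Assay system: U2OS cells stably expressing human melanocortin 4 receptor (MC4R) / Dosing: 6.5 µM / Timing: compound 30 min, challenge 1 h, detection 1 h / Measured by: Eu-cAMP/anti-cAMP TR-FRET, emission 671 nm / Replicates: singlicate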
Beta apoptosis: blocks beta cell apoptosis | protection from apoptosis, % (concentration not given with the values) | 300,000 tested, 0.8% active | AID 435005 | INS-1E cytokine-induced death, ATP luminescence, 48 h; percent of positive-control rescue, neutral wells zero;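 active = Every replicate reaches about 75%, or at least half do and their mean reaches it too, limit read from the data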;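 also: 0% = cytokine-treated negative control wells and 100% = positive control rescue; higher means more ATP so stronger rescue from cytokine killing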
CSC inhib: blocks cancer stem cells | cancer stem cell-like cells viability, luminescence | 300,000 tested, 1.1% active | inhibition, % at 7.5 µM; in the data active = inhibition above about 75%; tested in HMLE shEcad cells
TMEM16A inh: inhibitors of mouse TMEM16A calcium-activated chloride channel | HEK293 TMEM16A/YFP iodide influx fluorescence, ionomycin | 310,000 tested, 1.2% active | normalized B-score (activity score, 25-100; higher = stronger inhibition) at 10 µM | Q8BHY3;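 active = ratio plate-corrected score three or more library SD toward inhibition, starting fluorescence score within five deviations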;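 also: score derived from kinetic fluorescence span divided by baseline fluorescence per well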
TMEM16A reconf: TMEM16A (mouse) chloride channel inhibition, re-confirmation. shares compounds with TMEM16A inh. HEK293 TMEM16A/YFP-H148Q, iodide quench fluorescence; ionomycin added to raise cell calcium. inhibition, % at 10 µM. 2,300 tested, 39% active;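 active = mean duplicate percent inhibition, scaled so buffer wells are 0 and the reference blocker 100, over three buffer SD above buffer mean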
TMEM16A Ca cntr: counter-screen for TMEM16A inhibitors: effect on calcium mobilization; shares compounds with TMEM16A inh; TMEM16A/YFP HEK293, Fluo4 calcium mobilization; calcium response (% of ionomycin), % at 10 µM; 2,300 tested, 2% active; AID 652231;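 active = duplicate-averaged calcium signal over 20% of the ionomycin maximum, relative to buffer baseline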;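 also: each well's signal is peak minus trough fluorescence divided by its pre-addition baseline; 0% = buffer wells and 100% = ionomycin wells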
YFP-HEK293 quench: acts in parental YFP-HEK293 cells lacking TMEM16A, counter-screen; shares compounds with TMEM16A inh; iodide YFP quench, ionomycin; 2,300 tested, under 10 active; YFP ratio F(max-min)/F0 at 10 µM; AID 652233;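 active = yellow fluorescent protein signal ratio exceeding the buffer control mean by over 5 SD of those controls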;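 also: ratio is mean of duplicate wells from kinetic YFP trace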
ClC-1 inh: selectivity of TMEM16A inhibitors: inhibition of rat ClC-1 chloride channel; shares compounds with TMEM16A inh; CHO ClC-1-YFP, iodide influx fluorescence quench; iodide control reads 0, buffer control 100; ratio percent, % at 10 µM; 2,300 tested, under 10 active; AID 652236;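 active = duplicate-mean ratio percent above the mean of iodide-only control wells, which defines zero, plus 5 of their SD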;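 also: higher percent means stronger block of ClC-1 iodide influx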
* hit, by the source's call; i = inactive; u = inconclusive; x = not tested or not shown.

SMILES | TMEM16A act | MC4R ag barr | MC4R antagonist | Beta apoptosis | CSC inhib | TMEM16A inh | TMEM16A reconf | TMEM16A Ca cntr | YFP-HEK293 quench | ClC-1 inh
CCCC1CC(C)(c2csc(Nc3ccc(OCC)cc3)n2)OC1=O (centres undefined) | i | 6 | 0 | 11 | 2 | 100* | 31%* | i | -0.95 | -20
CCCCNC(=O)c1sc(=S)n2c1[nH]c(=O)c1ccccc12 | i | 1 | 8 | 4 | 27 | 100* | 56%* | i | -0.93 | -25
COc1ccc(/C=C/c2ccccc2)cc1[C@H]1[C@H]2C=CC[C@@H](C)[C@@H]2C(=O)N1Cc1ccccc1 | i | -2 | -4 | 16 | 16 | i | x | x | x | x
CN(C)CCCN1C(=O)C(O)=C(C(=O)c2cc3ccccc3o2)C1c1ccccc1 (centres undefined) | i | -1 | 27 | -2 | 5 | i | x | x | x | x
O=C(Nc1ccc2c(c1)C(=O)N(CC1CCCO1)C2=O)c1ccc(Cl)c(Cl)c1 (centres undefined) | i | 2 | 6 | x | -8 | 100* | 52%* | i | -0.89 | -26
Cc1cc(=O)[nH]c(-n2nc(C)c(Oc3ccccc3O)c2C)n1 | i | -1 | 5 | x | 18 | i | x | x | x | x
N#CC1=C(N)N2C(=C(C#N)C1c1ccc(Br)cc1)Nc1ccccc12 (centres undefined) | x | x | x | 109* | 114* | 25* | 16%* | i | -1.1 | -16
O=C(CN(Cc1ccc(F)cc1)C(=O)CCC(=O)Nc1ccccn1)NCCc1ccccc1 | i | -3 | 7 | -9 | -9 | i | x | x | x | x
CCN(/C=N/c1sc2c(c1C#N)CCCCC2)CC | i | 2 | 5 | 0 | 0 | 100* | i | i | -1.3 | -9
CC(C(=O)Nc1ccc2[nH]c(=O)[nH]c2c1)N1CCN(Cc2ccc3c(c2)OCO3)CC1 (centres undefined) | i | -2 | 10 | 2 | x | x | x | x | x | x
Clc1ccc(CCNc2ncnc3nc[nH]c23)cc1 | i | -1 | 6 | 11 | 4 | 100* | 36%* | i | -1.2 | -12
Cc1noc(C)c1CSc1nc2ccccc2nc1NS(=O)(=O)c1ccc(Cl)cc1 | i | 1 | 3 | x | 82* | 100* | 29%* | i | -0.72 | -8
COc1ccccc1-c1sc2ccccc2c1-c1ccc(O)cc1 | i | 2 | 6 | 6 | x | x | x | x | x | x
O=C(CCc1cccc(Cl)c1)N1CCCC(Nc2ccccc2)C1 (centres undefined) | i | 0 | -1 | 4 | 3 | i | x | x | x | x
Cc1ccc(NC(=S)NNC(=O)c2cccc([N+](=O)[O-])c2)cc1Cl | i | -3 | -2 | 4 | 22 | 25* | 24%* | i | -1.1 | -18
COCCn1c(C)cc(C(=O)CSc2ncn[nH]2)c1C | i | 2 | 0 | -6 | 6 | 100* | i | i | -1.1 | -7
O=C(CCCCCN1C(=O)c2ccccc2C1=O)Nc1ccc(S(=O)(=O)N2CCCCC2)cc1 | i | 1 | 17 | 0 | -7 | i | x | x | x | x
Cc1ccc(S(=O)(=O)N2[C@@H](c3ccc(C(C)C)cc3)C(C(=O)O)=C[C@H]2C(C)(C)C)cc1 | x | 4 | -15 | x | x | x | x | x | x | x
CCn1c(CNc2cccc(Cl)c2)nnc1SCC(=O)OC1CCCCC1 | i | -2 | 9 | 8 | -3 | i | x | x | x | x
COc1ccc(CN2CCC(C(=O)Nc3ccc(Oc4ccccc4)nc3)CC2)cc1F | i | 0 | 6 | x | 9 | 25* | i | i | -1 | -12
COc1cccc(/C=C/C(=O)OCC(=O)NC2CCCCCC2)c1 | x | -2 | 3 | x | x | x | x | x | x | x
NC(N)=N/N=C/c1ccc2cccc(OCc3ccccc3)c2n1 | i | -2 | 10 | 30 | 38 | 25* | i | i | -1 | -14
O=C(O)c1ccccc1N/N=C/c1cc(Br)cc(Br)c1O | i | -2 | 2 | 8 | 40 | 25* | 78%* | i | -1 | -21
CC(C)Cn1c(N)c(C(=O)COC(=O)CC23CC4CC(CC(C4)C2)C3)c(=O)n(C)c1=O | i | 2 | 3 | 105* | 64 | 25* | 34%* | i | -0.81 | -10
O=C(COc1c(Cl)cccc1Cl)Nc1ccccc1N1CCCC1 | i | -1 | 3 | -2 | 69 | 25* | i | i | -1.3 | -16
SMILES | TMEM16A act | MC4R ag barr | MC4R antagonist | Beta apoptosis | CSC inhib | TMEM16A inh | TMEM16A reconf | TMEM16A Ca cntr | YFP-HEK293 quench | ClC-1 inh
Cc1ccc(-c2nc(CS(=O)(=O)CC(=O)N3CCc4ccccc4C3)c(C)o2)cc1 | i | -1 | -2 | -4 | -5 | 25* | 26%* | i | -0.9 | -10
C=CC[C@@H](CC(=O)N[C@H](CO)Cc1ccccc1)C(=O)N[C@H](COC(=O)[C@@H](CC=C)CC(=O)OC(C)(C)C)Cc1c[nH]c2ccccc12 | i | 2 | 3 | 21 | 28 | x | x | x | x | x
Cn1c(=O)n(C)c2cc(NS(=O)(=O)c3ccc4c(c3)CCCC4)ccc21 | i | -2 | 3 | 16 | 6 | i | x | x | x | x
O=C(Nc1ccccc1-c1ccccc1)C(=O)Nc1ccccc1-c1ccccc1 | x | x | x | -1 | -2 | i | x | x | x | x
Cc1ccc(NC(=O)CSc2ncnc3ccccc23)cc1S(=O)(=O)N1CCCCCC1 | i | -1 | 10 | -3 | 13 | 25* | 27%* | i | -1.2 | -16
COc1ccc(C)cc1NC(=O)c1ccccc1NS(=O)(=O)c1ccc(Cl)s1 | i | 0 | 3 | 36 | u | 100* | 48%* | i | -1 | -13
FC(F)Sc1ccc(-n2cc(-c3ccc(Cl)cc3)[n+]3c2CCC3)cc1 | i | -2 | 3 | 12 | x | i | x | x | x | x
CCOC(=O)c1c(NC(=O)COC(=O)c2nc(Cl)ccc2Cl)sc(C(=O)N(C)C)c1C | i | -1 | 1 | 3 | 0 | i | x | x | x | x
Cc1ccc(Nc2nc(-c3c(C)nc4ccccn34)cs2)cc1 | i | -2 | -19 | x | x | 25* | 32%* | i | -1.4 | -16
O=C(c1ccccc1)c1cccc(NC(=O)c2ccc(Br)o2)c1 | i | -1 | 3 | -7 | 14 | i | x | x | x | x
COCCNC(=O)c1c(NC(=O)c2nc(SC)ncc2Cl)sc2c1CCCC2 | i | 2 | 5 | x | x | i | 24%* | i | -0.78 | 6
